This is an account of results in the RNAGym collection of RNA variant scans (doi:10.1126/science.aae0568).

Sequences and labels used below:
B1: tRNA (parent)
chain: GUUCCGUUGGCGUAAUGGUAACGCGUCUCCCUCCUAAGGAGAAGACUGCGGGUUCGAGUCCCGUACGGAACG

This sample holds only a part of the variants without activity.

In this data set the parent is B1. Briefly: yeast fitness relative to wild type (ratio to wild type); higher = fitter; tRNA-Arg(CCU), competitive growth, 37 C, YPD. In outline: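 Gene amplicons from the start population and from each of six end populations were read by 100-nucleotide paired-end sequencing. Those end populations came from pooled Saccharomyces cerevisiae strains carrying tRNA-Arg(CCU) gene variants at the native locus, competed in YPD at 37°C for 24 hours. Fitness relative to wild type was worked out from changes in genotype frequencies. Genotypes needed ≥ 100 starting reads, and estimates < 0.5 were set to 0.5.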
For the variant C27U C33U C66U, the yeast fitness is 0.536.

As for C27U A65C, the yeast fitness was found to be 1.02. To C27U A65G belongs 0.975.

As for U28C G38C A45U G68A A69C, the yeast fitness was at most 0.5. To C27G U47C A70U belongs 0.545; to C27G G44C A45G, 0.53. Then C29G C33A C34G, with at most 0.5; and U28A U32C G39C, with 0.542. Then U28C G44C G56C, with 0.7; and U28G A40U, with 0.843; and U28C A42C C60U, with 0.589. U28A A45G A69C: the yeast fitness was at most 0.5. To U28G C31G G39A belongs 0.578.

For the variant U28A G50U, the yeast fitness worked out at 0.622.

As for U28G G41C U64C, the yeast fitness is 0.521. Take U28C U35G A69C: the yeast fitness was at most 0.5. To C27U C31G A43C C49G G52C U59A G68A belongs at most 0.5; to C27G A45U, 0.656. To C27U A57U G58C belongs 0.667; to C29A G44C, 0.778; to C27U C55U G67C, 0.572. Regarding C27U C30G, the yeast fitness worked out at 0.624. To C29A C46U C55A belongs 0.572. Then C27U G38C A57G A65C, with at most 0.5; and C27G U59G G68C, with 0.582. To U28A C30G U59C belongs at most 0.5; to C27A U28C G67U A70G, at most 0.5. Consider C27U G58A G63A, for which the yeast fitness came out at 0.53. Regarding U28A U35A, the yeast fitness stood at 0.584. To C27U G48C A57C belongs at most 0.5. To C27A U35A A43U belongs at most 0.5. Turning to C29A G44A U64C, the yeast fitness is 0.56. Then U28C A42U A69U, with 0.74; and U28A C30U A57G, with 0.651. Then C29G A37C, with 0.56; and U28C G52C, with 0.668; and U28C G52A, with 0.836. To U28A C30U A37C G41C belongs 0.542. Consider U28A A36U C61A A69U, for which the yeast fitness is at most 0.5.

On to U28C C30U A69U, for which the yeast fitness worked out at 0.598.

In the case of U28C C49G, the yeast fitness amounted to 0.909. Take C27A G67C: the yeast fitness came to 0.786. To C27A G67A belongs 0.807. To C27A G67U belongs 0.745; to C27U A37G C55U, at most 0.5; to C27U C46U A57G, 0.679. In the case of C27U G52C, the yeast fitness is 0.7. To C27U G52A belongs 0.7. To U28C A57C belongs 0.586. Take C27U U35C: the yeast fitness came to 0.754. In the case of C27U C55A A69C, the yeast fitness worked out at 0.573. Then C29A G41A A43C, with 0.55; and C27G G52A, with 0.941; and U28C A36C U47A G58C G67U, with at most 0.5.

For C29G C30G C49U, the yeast fitness came to 0.66. C29G C30G A36G A65C: the yeast fitness worked out at 0.505. On to C27U C29G C31A, for which the yeast fitness was at most 0.5.

Turning to U28A U53A, the yeast fitness was 0.6.

With C29G C34A, the yeast fitness was 0.585. Then C29A C49A, with 0.506. Then C27U A45U G52A, with 0.63; and C27G U32A U54G, with at most 0.5. Then C29G C31G C49A, with at most 0.5; and C29A A42U U64C, with at most 0.5. As to C29G A36C G41A G50A U53C, the yeast fitness was at most 0.5. To C27G A36C belongs at most 0.5. As for U28G A43G A45G C49U A57U, the yeast fitness was at most 0.5. C27G A40G G48A A57C U64A: the yeast fitness was at most 0.5. To U28A U64C belongs 0.834.

With U28C G52C A65C, the yeast fitness was 0.596. To C27G A43C C60G belongs at most 0.5; to U28G C29U A45C, at most 0.5; to C27U C46U G48A A70C, 0.669. On to U28C C31U G50C C55U C60G G63A C66U, for which the yeast fitness was at most 0.5.

Regarding U28G C49U A69U, the yeast fitness worked out at 0.804. Then C27U A40C A57U, with 0.606; and C29A A57U C60G, with at most 0.5; and C27U G48A, with 1.1. Then C27G A45C G58C, with 0.644; and U28A C30U, with 0.667. To C27U C29G belongs 0.58; to U28C C34U, 0.71.

Take C27U A37U A69C: the yeast fitness is 0.608. To C27G A65C A70C belongs 0.53; to C27G U54C, at most 0.5. Then U28C G39A A40U A42G, with at most 0.5.

Regarding C29A C33U C61U A69U, the yeast fitness was at most 0.5. To C29A A37G C60A C66U belongs at most 0.5; to C27U U32C C55A, at most 0.5; to U28A C34U G41C G51A U53A U59C A70U, at most 0.5.

For the variant C27U A43U C55U, the yeast fitness was found to be 0.592.

Regarding C27G A43G, the yeast fitness turned out to be 0.636. With C29A G56C A57U, the yeast fitness worked out at 0.583.

Consider U28C A65U, for which the yeast fitness turned out to be 0.855.

In the case of C27G U28A C30G C31U C60A A70C, the yeast fitness is at most 0.5. Then C27U U28G A40C G51A, with 0.543; and C27U G50C, with 0.618; and C29G C31G C49G C61G, with at most 0.5.

C27U C61U: the yeast fitness was found to be 1.01. As for U28G G38C A40G, the yeast fitness was determined as 0.546. As for U28G A57U G63A, the yeast fitness stood at 0.874.

U28A C33G A36U A40G A70G: the yeast fitness was at most 0.5.

With C27U G44A, the yeast fitness is 0.887. To C29G A43C C55G belongs 0.657.

Turning to C27U G48A A65U, the yeast fitness came out at 0.714. Then U28G C29G C62A, with 0.711; and C27G C34U A43C A57U G58A C62G, with at most 0.5; and C29A A70G, with 0.723. For C29A C31U C34A A36G G56C, the yeast fitness was at most 0.5.

As to C27U G38A U59G U64C A65U, the yeast fitness is at most 0.5. Then C29A G39A, with 0.725; and C27U A42U A43U U47C, with 0.577; and C27A U32A U59C, with at most 0.5. Then C27U U28C C49U U54A A57C U59C, with 0.706. Then C29G C33U C66U, with at most 0.5. For C27U U35G A40C A57C G67U, the yeast fitness was 0.612.

Take C29A C33G: the yeast fitness was determined as 0.616. To C29A C33U belongs at most 0.5.

As for C27G A37C A57C, the yeast fitness was at most 0.5.

Turning to C29G C33U, the yeast fitness is at most 0.5. To U28C A42G belongs 0.913; to C27G C49A A70U, at most 0.5. Then U28A C34U A40U A45U C60A, with 0.706; and C29G A37G A57U, with 0.617; and U28G C46U C60A A65U A69U, with at most 0.5.

In the case of C27U A37U G67A, the yeast fitness was at most 0.5. To C29A U35C C66U belongs at most 0.5. To C27G U59C C66G belongs at most 0.5.

C27G C30U U32C G51C U64A: the yeast fitness is at most 0.5. For the variant C27U C29A A36U A40C G41A A65U, the yeast fitness is at most 0.5.

For the variant C27G A69U, the yeast fitness was determined as 0.738.

Regarding C27U C55U A70U, the yeast fitness worked out at 0.504. Then C27G A42U U53C, with at most 0.5; and C29A C49U G63A, with at most 0.5; and C27U C33A A37U A57G, with at most 0.5. Then C27U A43G C46G A69C, with at most 0.5; and C27G G58C U59C G63A, with at most 0.5; and U28A C31U U32A G52A A57U C60U A65G G68A, with at most 0.5. Then C27G C34G A37U, with at most 0.5; and C27U A40G G44A C62A, with 0.51. Consider C27U A40G G44A C62U, for which the yeast fitness was at most 0.5. To C29G C33G G41C G67C belongs at most 0.5; to C29G C33U C61U A69C, at most 0.5; to C27U G51C C55A A65C, at most 0.5. On to C27U A40G U64C, for which the yeast fitness was 0.602. Then C27U A40G U64A, with at most 0.5; and C29A C46U C60U, with at most 0.5. To U28C G39C G44C belongs 0.529; to C27U C46A A57C, 0.726; to C27G U32A C34A C55A, at most 0.5. Then U28A U32C A43C A57C, with at most 0.5; and U28C U32A G44A A57C, with at most 0.5; and C27G A36C G44A, with at most 0.5.

Take U28C C62G C66G: the yeast fitness was at most 0.5. To C29A G39C G58A belongs 0.905. Then C27U C33U A40C A57G C66U, with at most 0.5; and C27U A43U, with 1.06. To U28A U32G C55G belongs 0.505; to C27G C62U, 0.688; to C27G C31G A43C, 0.545.

Consider C27U U47A G68C, for which the yeast fitness was at most 0.5. To C29A A57G A65C belongs at most 0.5; to C27G G58A, 0.698; to C27G C61U A69U, 0.532. To U28G C29A C55A belongs at most 0.5; to C29A C34U G51A G52C U64C, 0.663.

For C27U G41A, the yeast fitness was 0.939.
